GASC1 inh: KDM4C (human) demethylase inhibition. GST-KDM4C 2-372, H3K9me3 peptide, LANCE TR-FRET. inhibition, % at 12.5 µM. 0.15% of 96,000 active;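 active = mean replicate inhibition above about 25%, with at least 55% of replicates also reaching it, limit read from the data, passing the limit was not always enough; inconclusive = only one of those two conditions met; inactive = neither condition met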
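System – N-terminal GST-fused human GASC-1 (KDM4C) fragment, residues 2-372 · Input – enzyme final amount 10 nM · Technique – LANCE TR-FRET, Eu antibody, ULight-streptavidin, EDTA, ex 340 nm, em 618/671 nm · Medium – HEPES buffer, pH 7.5, plus ascorbate · Incubation – enzyme reaction 30 min, then detection 60 min, both room temperature · Reagent – H3K9me3 peptide with Fe(II)/2OG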
T cruzi growth: blocks T. cruzi growth in NIH3T3 culture | 5.9% of 77,000 active | inhibition, % at 8.34 µM | T. cruzi beta-gal in NIH3T3, GalScreen luminescence, 90 h;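 active = mean inhibition above about 93%, with at least 55% of replicates each passing it, limit read from the data, passing the limit was not always enough; inconclusive = only one of those two conditions holds; inactive = neither condition holds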
IDH1 mut inh: inhibitors of human IDH1 R132H; 0.18% of 70,000 active; O75874; AID 624101; inhibition, % at 10 µM; IDH1 R132H reductase, diaphorase/resazurin fluorescence, 60 min; in the data active = inhibition above about 34%; inconclusive = no clear call, values can overlap the other calls; inactive = below about 11%;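 note: 0% = DMSO and 100% = no enzyme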
Target sequence (O75874 whole entry R132H): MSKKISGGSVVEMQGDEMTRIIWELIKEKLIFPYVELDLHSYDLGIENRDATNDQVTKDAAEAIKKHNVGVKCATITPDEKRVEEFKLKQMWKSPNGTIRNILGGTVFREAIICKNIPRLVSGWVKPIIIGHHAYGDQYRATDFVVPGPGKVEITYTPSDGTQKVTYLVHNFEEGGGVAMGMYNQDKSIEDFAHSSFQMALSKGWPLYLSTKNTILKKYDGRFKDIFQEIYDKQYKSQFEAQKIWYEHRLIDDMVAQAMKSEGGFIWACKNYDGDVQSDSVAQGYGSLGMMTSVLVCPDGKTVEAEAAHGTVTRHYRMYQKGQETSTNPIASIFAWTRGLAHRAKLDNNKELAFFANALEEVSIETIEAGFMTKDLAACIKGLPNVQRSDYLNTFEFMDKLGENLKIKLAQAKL
Pf Dd2 growth: P. falciparum Dd2 growth inhibition | activity change, % at 10 µM | SYBR Green, 72 h; active compounds read low | 2.3% of 94,000 active | AID 1159554; in the data active = activity change below about -80%; inconclusive = no clear call, values can overlap the other calls
* hit, by the source's call; ? = inconclusive; . = not tested or not shown. Hits are enriched below; roughly 5.9% of the tested compounds scored in any of these assays.

SMILES	GASC1 inh	T cruzi growth	IDH1 mut inh	Pf Dd2 growth
OC[C@H]1Nc2ccc(-c3cccc(F)c3)cc2[C@H]2[C@@H]1CCN2Cc1ccc(F)cc1	1	94	.	-73
CCCC(=O)N1CC2(CCN(C(=O)Nc3cccc(F)c3)CC2)c2c(n(C)c3cc(OC)ccc23)[C@H]1CO	-1	.	.	-86*
CC(C)NC(=O)N(C)C[C@H]1Oc2c(NC(=O)C3CC3)cccc2C(=O)N([C@@H](C)CO)C[C@H]1C	0	-11	.	7
Cc1cccc(S(=O)(=O)N(C)C[C@H]2OCc3ccccc3-c3c(n(C)c4ccccc34)C(=O)N([C@H](C)CO)C[C@@H]2C)c1	-4	75	.	-76
COc1cccc(NC(=O)N(C)C[C@H]2Oc3ncc(C#Cc4ccc(F)cc4)cc3C(=O)N([C@H](C)CO)C[C@H]2C)c1	-2	41	.	-2
C[C@H](CO)N1C[C@H](C)[C@@H](CN(C)Cc2ccncc2)Oc2cc(-c3ccncc3)ccc2S1(=O)=O	-2	116	.	-36
CC(C)CC#Cc1ccc([C@@H]2[C@H](CO)N3CCCCN(S(=O)(=O)Cc4ccccc4)C[C@@H]23)cc1	-2	93	.	-84*
COCC(=O)N1CC2(C1)CN(Cc1cc(F)ccc1F)[C@@H](CO)c1[nH]c3cc(OC)ccc3c12	0	.	.	-71
COc1ccc(CN(C)C[C@H]2Oc3ccc(NS(=O)(=O)c4ccc(C)cc4)cc3CC(=O)N([C@H](C)CO)C[C@@H]2C)cc1	2	.	-3	-8
Cc1ccc(S(=O)(=O)N(C)C[C@@H]2OCc3ccccc3-c3c(n(C)c4ccccc34)C(=O)N([C@H](C)CO)C[C@@H]2C)cc1	.	.	.	-92*
COc1cccc(CN2CC3(CCN(CC4CC4)CC3)c3c([nH]c4cc(OC)ccc34)[C@H]2CO)c1	2	.	.	-92*
C[C@@H]1CN([C@@H](C)CO)C(=O)Cc2cc(NC(=O)Cc3cn(C)c4ccccc34)ccc2O[C@@H]1CN(C)Cc1ccc(Cl)c(Cl)c1	-1	82	.	-39
COC(=O)c1c(NC(=S)Nc2cccc(NC(C)=O)c2)sc(C(=O)N(C)C)c1C	.	.	2	.
C[C@H](CO)N1C[C@H](C)[C@@H](CN(C)CC2CCCCC2)OCCCC[C@H](C)Oc2ccc(NC(=O)Nc3ccccc3)cc2C1=O	0	93	1	-60
CN(C)CC#Cc1ccc([C@@H]2[C@@H](CO)N3CCCCN(C(=O)C4CC4)C[C@H]23)cc1	.	69	.	-1
CN1C(=O)c2cc(NC(=O)C3CCCCC3)ccc2OC[C@H]2O[C@H](CC(=O)NCC3CCCCC3)CC[C@H]21	-3	.	.	-71
C[C@@H]1CCCCO[C@H](CN(C)C(=O)Nc2ccccc2)[C@@H](C)CN([C@@H](C)CO)C(=O)c2cc(NC(=O)CCC(F)(F)F)ccc2O1	-1	.	3	.
COc1ccc2c3c(n(C)c2c1)[C@@H](CO)N(C(=O)C1CCC1)CC31CN(C(=O)Nc2cccc(F)c2)C1	-3	.	.	-87*
CCCNC(=O)C[C@@H]1C[C@H]2c3cc(NC(=O)CC4CC4)ccc3O[C@H]2[C@@H](CO)O1	0	-17	0	16
C[C@H](CO)N1C[C@H](C)[C@@H](CN(C)Cc2ccc(C(F)(F)F)cc2)Oc2c(NC(=O)CCCCCC(=O)Nc3ccccc3N)cccc2C1=O	-3	.	.	-89*
C[C@H]1CN([C@@H](C)CO)S(=O)(=O)c2ccc(C#Cc3ccccn3)cc2O[C@H]1CN(C)C	1	.	-8	5
CC(C)NC(=O)N(C)C[C@H]1Oc2c(NC(=O)c3nc4ccccc4s3)cccc2C(=O)N([C@H](C)CO)C[C@H]1C	12	-16	.	-83*
C[C@@H]1CCCCO[C@@H](CN(C)C(=O)Nc2ccc(F)cc2)[C@@H](C)CN([C@@H](C)CO)C(=O)c2cc(NC(=O)C3CCCCC3)ccc2O1	1	72	.	-86*
C[C@@H]1CCCCO[C@H](CN(C)S(=O)(=O)c2cccs2)[C@@H](C)CN([C@@H](C)CO)C(=O)c2cc(NC(=O)Nc3cccc4ccccc34)ccc2O1	-1	28	-2	-55
Cc1ccc(S(=O)(=O)N(C)C[C@@H]2OCCCC[C@H](C)Oc3ccc(NC(=O)Nc4ccc(C(F)(F)F)cc4)cc3C(=O)N([C@@H](C)CO)C[C@@H]2C)cc1	-1	.	1	-85*

Screening data as filed in PubChem.
